Reference: article PMC3641321 (Blood Cancer Journal, 2013)
Several values for one entry are separate records, joined by “and”; a condition that tells them apart may be missing. Equal values may be shown once. Entries after “also recorded” stand apart in the source; their conditions may differ. Marks after values point to notes of the source that are not given here. Values belong to the compound of their own block, whether it stands above or below them.

Tests used:
TEL-JAK1 = TEL-JAK1 (Homo sapiens, UniProt P23458+P41212); assay: AlphaScreen SureFire pSTAT5 assay, Ba/F3 TEL-JAK1; format: cell-based
TEL-JAK2 = TEL-JAK2 (Homo sapiens, UniProt O60674+P41212); assay: AlphaScreen SureFire pSTAT5 assay, Ba/F3 TEL-JAK2; format: cell-based
TEL-JAK3 = TEL-JAK3 (Homo sapiens, UniProt P41212+P52333); assay: AlphaScreen SureFire pSTAT5 assay, Ba/F3 TEL-JAK3; format: cell-based
JAK2V617F [1] = molecular target: T1, JAK2V617F (Homo sapiens, UniProt O60674, V617F); assay: AlphaScreen SureFire pSTAT5 assay, Ba/F3-JAK2V617F; format: cell-based
[2] = molecular target: IL-3-activated wild-type JAK2 (Homo sapiens, UniProt O60674); assay: AlphaScreen SureFire pSTAT5 assay, IL-3-stimulated Ba/F3 wild-type JAK2; format: cell-based
[3] = test system: Ba/F3 cells expressing JAK2V617F; assay: MTS cell proliferation assay, Ba/F3 JAK2V617F; format: cell-based, murine; details: Mus musculus, BaF3, 72 h, read-out: Cell proliferation assay V617F IC50±s.d.
JAK2 [4] = molecular target: T2, JAK2 (Homo sapiens, UniProt O60674); assay: JAK LanthaScreen Kinase Assay; details: Biochemical measurement of JAK inhibition, JAK2 IC50±s.d., Table 1
JAK3 = molecular target: T3, JAK3 (Homo sapiens, UniProt P52333); assay: JAK LanthaScreen Kinase Assay; details: second-tier biochemical / LanthaScreen assay
T3 sequence (P52333 1-1124): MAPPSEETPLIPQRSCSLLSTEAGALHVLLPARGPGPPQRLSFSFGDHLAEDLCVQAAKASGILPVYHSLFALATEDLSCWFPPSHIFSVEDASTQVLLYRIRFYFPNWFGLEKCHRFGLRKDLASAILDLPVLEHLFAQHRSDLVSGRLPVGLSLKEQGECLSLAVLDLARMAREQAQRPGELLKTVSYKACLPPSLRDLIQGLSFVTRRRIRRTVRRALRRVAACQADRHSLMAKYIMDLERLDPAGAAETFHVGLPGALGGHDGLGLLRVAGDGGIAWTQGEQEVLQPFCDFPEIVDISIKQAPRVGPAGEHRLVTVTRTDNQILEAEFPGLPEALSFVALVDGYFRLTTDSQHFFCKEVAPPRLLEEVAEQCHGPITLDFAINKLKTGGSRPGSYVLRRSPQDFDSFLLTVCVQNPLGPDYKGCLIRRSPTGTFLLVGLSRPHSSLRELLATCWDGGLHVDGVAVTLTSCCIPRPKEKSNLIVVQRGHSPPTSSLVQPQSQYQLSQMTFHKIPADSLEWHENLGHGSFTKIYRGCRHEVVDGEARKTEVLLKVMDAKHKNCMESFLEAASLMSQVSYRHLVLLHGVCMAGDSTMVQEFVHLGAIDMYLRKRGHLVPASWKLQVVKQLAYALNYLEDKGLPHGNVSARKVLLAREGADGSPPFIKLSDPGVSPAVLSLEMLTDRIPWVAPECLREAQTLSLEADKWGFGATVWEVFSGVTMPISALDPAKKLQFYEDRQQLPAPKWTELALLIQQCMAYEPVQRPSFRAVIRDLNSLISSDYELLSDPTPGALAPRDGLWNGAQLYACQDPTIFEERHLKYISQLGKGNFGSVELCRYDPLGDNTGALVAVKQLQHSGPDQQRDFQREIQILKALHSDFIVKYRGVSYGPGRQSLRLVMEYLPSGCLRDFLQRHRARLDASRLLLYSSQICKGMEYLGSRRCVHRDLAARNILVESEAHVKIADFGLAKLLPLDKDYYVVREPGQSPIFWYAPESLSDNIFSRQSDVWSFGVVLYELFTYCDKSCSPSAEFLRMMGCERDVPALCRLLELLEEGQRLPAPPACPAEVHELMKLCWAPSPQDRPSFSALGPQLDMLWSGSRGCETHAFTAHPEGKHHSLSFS

JAK3/JAK1 heterodimer = JAK3/JAK1 heterodimer (Homo sapiens, UniProt P23458+P52333); assay: Cellomics pSTAT5 assay, IL-2-stimulated NK-92 cells; format: cell-based
Summary of the method: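 NK-92 cells were kept overnight in MEM Alpha with 0.3% FBS and 0.3% horse serum, then plated with DMSO or a 10-point 1:3 dilution series (20 to 0.001 μM) for 10 min. IL-2 (0.5 μg/ml) was then added for 20 min. Cells were fixed, stained for pSTAT5 (pY694) with Alexa Fluor 647 and Hoechst, and imaged. IC50 came from a four-parameter logistic fit.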

[5] = test system: cytotoxic T-cells, CD3+CD8a+; assay: 14-day rat immunotoxicology, flow cytometry; format: in vivo, Sprague-Dawley rats; details: for Change in cytotoxic T-cells, CD3+CD8a+, peripheral blood / Change in cytotoxic T-cells, CD3+CD8a+, spleen: gavage, Compound 1 15 mg/kg, Compound 2 (LY2784544) 30 mg/kg; for Percentage of T-cytotoxic cells (peripheral blood and splenic): pharmacologically active exposures, result in words
JAK2 [6] = molecular target: T2, JAK2; assay: Cellomics pSTAT5 assay, EPO-stimulated TF-1 cells; format: cell-based
Summary of the method: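 TF-1 cells were starved overnight in RPMI with 0.6% FBS, then plated at 2 × 10^5 cells/well with DMSO or a 10-point 1:3 dilution series (20 to 0.001 μM). After 10 min, erythropoietin (1.6 units/ml) was added for 20 min. Cells were fixed, stained with anti-pSTAT5 (pY694) Alexa Fluor 647 and Hoechst, and imaged. IC50 came from a four-parameter logistic fit.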

[7] = test system: Ba/F3 cells expressing JAK2V617F; assay: Caspase-Glo 3/7 apoptosis assay; format: cell-based, murine; details: Mus musculus, BaF3, 18 h, read-out: Induction of apoptosis EC50 (Caspase3/7-glo)
[8] = test system: JAK2V617F signaling in Ba/F3-JAK2V617F-GFP ascitic tumor cells; assay: In vivo target inhibition, pSTAT5 in mouse ascitic tumor model; parameters: species or system SCID mice
Summary of the method: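 Ascitic tumors were grown in CB17 SCID mice for 7 days after intraperitoneal implantation of 1 × 10^7 Ba/F3-JAK2V617F-GFP cells. A single oral gavage dose (2.5–80.0 mg/kg, six animals/group) was given and tumor cells were collected 30 min later. For time courses, 20, 40 or 80 mg/kg was given with collection at 0.25–6.0 h. Cells were fixed, stained 2 h for pSTAT5 (pY694), and analysed by flow cytometry. Statistics used ANOVA with Dunnett's test and a four-parameter logistic fit.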

[9] = test system: Ba/F3-JAK2V617F-GFP tumor burden; assay: 14-day in vivo efficacy, JAK2V617F-induced mouse MPN model; parameters: species or system SCID mice
Summary of the method: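 SCID mice received 1 × 10^7 Ba/F3-JAK2V617F-GFP cells intravenously (six mice/group). Twice-daily oral gavage at 2.5–80.0 mg/kg started 7 days after infusion and ran 14 days. Endpoints were complete blood counts from cardiac puncture, spleen weight, and FACS of splenocytes for total number and percentage of GFP-positive cells. Dunnett's test at α=0.05.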

[10] = test system: Ba/F3-JAK2V617F-GFP tumor cells, erythroid progenitors, peripheral blood counts; assay: 8-day mouse hematologic disease model, hematopoiesis; format: in vivo, SCID mice; details: result in words
Summary of the method: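 This was an 8-day version of the intravenous Ba/F3-JAK2V617F-GFP SCID mouse model. Dosing at 5, 20, 40 or 80 mg/kg began one day before tumor cell infusion and continued twice daily for 8 days. Splenocytes were analysed by FACS for GFP-positive tumor cells and for erythroid progenitors stained with Ter119-APC and CD71-PE, with 7-AAD excluding nonviable cells. Peripheral blood counts were also taken.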

[11] = 14-day rat pilot toxicology study; format: in vivo; details: 30, 60, or 100 mg/kg
JAK2V617F [12] = molecular target: T1, JAK2V617F; assay: Western blot pSTAT5, Ba/F3 JAK2V617F; format: cell-based; details: 50 nM–20 μM, 2 h
wild-type JAK2 = wild-type JAK2 (Homo sapiens, UniProt O60674); assay: Western blot pSTAT5, IL-3-stimulated Ba/F3 wild-type JAK2; format: cell-based; details: Ba/F3 wild-type JAK2, 50 and 200 nM
JAK2V617F [13] = molecular target: T1, JAK2V617F; assay: Western blot pSTAT5, HEK293T JAK2V617F; format: cell-based; details: HEK293 cells expressing JAK2V617F, 1 h
JAK2 H538Q = JAK2 H538Q (Homo sapiens, UniProt O60674, H538Q); assay: Western blot pSTAT5, HEK293T JAK2 H538Q; format: cell-based; details: HEK293 cells expressing JAK2 H538Q, 1 h
JAK2 R564Q = JAK2 R564Q (Homo sapiens, UniProt O60674, R564Q); assay: Western blot pSTAT5, HEK293T JAK2 R564Q; format: cell-based; details: HEK293 cells expressing JAK2 R564Q, 1 h
JAK2Y931C = JAK2Y931C (Homo sapiens, UniProt O60674, Y931C); assay: Western blot pSTAT5, HEK293T JAK2Y931C; format: cell-based; details: HEK293 cells expressing JAK2Y931C, 1 h
JAK2Y931C, sequence (O60674 whole entry Y931C): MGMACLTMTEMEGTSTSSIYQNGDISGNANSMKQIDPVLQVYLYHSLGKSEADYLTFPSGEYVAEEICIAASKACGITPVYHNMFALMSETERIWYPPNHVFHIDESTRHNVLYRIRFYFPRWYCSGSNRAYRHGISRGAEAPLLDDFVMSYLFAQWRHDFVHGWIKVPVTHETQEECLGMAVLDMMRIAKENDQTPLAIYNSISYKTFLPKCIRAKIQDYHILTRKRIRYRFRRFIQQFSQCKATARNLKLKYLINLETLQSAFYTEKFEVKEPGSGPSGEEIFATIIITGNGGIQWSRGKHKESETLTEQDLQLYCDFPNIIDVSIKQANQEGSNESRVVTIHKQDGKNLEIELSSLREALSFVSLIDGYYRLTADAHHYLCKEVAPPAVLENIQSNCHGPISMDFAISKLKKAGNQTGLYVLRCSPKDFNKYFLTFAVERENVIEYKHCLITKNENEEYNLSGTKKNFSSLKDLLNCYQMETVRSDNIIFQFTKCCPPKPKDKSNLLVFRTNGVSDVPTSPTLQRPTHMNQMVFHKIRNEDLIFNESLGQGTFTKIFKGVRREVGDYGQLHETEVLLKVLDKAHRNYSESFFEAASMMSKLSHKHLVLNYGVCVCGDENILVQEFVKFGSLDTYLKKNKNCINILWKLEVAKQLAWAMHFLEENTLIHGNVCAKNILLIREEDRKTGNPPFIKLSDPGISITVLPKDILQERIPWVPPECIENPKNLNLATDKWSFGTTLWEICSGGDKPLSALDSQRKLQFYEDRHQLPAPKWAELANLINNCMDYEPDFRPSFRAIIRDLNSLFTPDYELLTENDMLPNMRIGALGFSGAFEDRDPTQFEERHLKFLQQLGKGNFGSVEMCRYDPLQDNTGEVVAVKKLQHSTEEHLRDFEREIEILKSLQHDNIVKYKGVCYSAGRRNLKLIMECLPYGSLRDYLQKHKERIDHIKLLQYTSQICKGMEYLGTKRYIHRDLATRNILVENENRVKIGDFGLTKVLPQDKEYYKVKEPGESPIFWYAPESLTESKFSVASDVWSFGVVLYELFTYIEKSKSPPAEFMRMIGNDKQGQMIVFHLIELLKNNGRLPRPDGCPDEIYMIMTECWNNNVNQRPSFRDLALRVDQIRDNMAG

T1 sequence (O60674 whole entry V617F): as the sequence (O60674 whole entry Y931C) above, with V617F, C931Y counted along it
JAK3/JAK1 heterodimer, sequence (P23458 whole entry, one chain of several): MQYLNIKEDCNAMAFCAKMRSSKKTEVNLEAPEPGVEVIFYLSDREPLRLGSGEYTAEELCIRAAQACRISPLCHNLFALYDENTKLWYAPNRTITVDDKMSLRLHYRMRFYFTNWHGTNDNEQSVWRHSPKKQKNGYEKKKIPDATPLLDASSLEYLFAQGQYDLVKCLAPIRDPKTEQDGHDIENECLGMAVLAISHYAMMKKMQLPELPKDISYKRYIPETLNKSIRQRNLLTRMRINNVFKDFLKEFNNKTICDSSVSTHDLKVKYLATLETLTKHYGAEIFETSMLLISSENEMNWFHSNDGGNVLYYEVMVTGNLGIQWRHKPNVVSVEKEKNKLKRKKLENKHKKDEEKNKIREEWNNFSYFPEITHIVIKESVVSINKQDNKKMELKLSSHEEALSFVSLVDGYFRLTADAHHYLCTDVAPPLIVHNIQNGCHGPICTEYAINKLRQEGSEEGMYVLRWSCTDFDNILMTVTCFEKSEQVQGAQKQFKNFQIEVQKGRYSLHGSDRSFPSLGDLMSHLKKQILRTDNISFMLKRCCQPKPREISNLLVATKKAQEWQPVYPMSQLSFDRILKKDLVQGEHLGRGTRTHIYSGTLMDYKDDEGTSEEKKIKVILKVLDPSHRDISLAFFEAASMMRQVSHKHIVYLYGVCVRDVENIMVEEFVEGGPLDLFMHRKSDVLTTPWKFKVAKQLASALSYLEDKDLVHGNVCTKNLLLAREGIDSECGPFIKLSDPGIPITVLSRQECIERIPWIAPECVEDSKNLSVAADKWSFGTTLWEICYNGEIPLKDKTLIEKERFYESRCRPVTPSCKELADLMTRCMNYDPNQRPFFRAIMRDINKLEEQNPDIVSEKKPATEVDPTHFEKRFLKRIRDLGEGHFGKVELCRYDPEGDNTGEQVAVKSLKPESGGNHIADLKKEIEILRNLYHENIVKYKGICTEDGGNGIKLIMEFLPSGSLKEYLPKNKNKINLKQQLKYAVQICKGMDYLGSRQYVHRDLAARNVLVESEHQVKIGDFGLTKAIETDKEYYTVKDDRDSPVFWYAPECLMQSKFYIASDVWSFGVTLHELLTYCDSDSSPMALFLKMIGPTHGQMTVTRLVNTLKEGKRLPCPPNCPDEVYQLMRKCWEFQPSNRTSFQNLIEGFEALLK
JAK3/JAK1 heterodimer, sequence (P14784 27-551 partner, one chain of several): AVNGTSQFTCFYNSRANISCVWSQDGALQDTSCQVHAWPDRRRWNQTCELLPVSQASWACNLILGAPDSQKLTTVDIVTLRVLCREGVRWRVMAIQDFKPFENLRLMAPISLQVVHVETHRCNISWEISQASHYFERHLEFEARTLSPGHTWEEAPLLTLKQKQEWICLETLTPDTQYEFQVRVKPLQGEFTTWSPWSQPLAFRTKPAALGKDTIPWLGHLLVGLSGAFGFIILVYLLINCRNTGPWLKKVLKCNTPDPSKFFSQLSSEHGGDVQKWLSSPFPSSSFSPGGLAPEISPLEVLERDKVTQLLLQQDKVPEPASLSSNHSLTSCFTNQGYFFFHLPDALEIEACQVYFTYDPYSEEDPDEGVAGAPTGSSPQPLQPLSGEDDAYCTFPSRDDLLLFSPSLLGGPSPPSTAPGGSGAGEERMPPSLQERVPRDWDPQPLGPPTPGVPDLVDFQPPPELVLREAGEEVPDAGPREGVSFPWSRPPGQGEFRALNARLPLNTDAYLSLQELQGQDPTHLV
JAK3/JAK1 heterodimer, sequence (P31785 23-369 partner, one chain of several): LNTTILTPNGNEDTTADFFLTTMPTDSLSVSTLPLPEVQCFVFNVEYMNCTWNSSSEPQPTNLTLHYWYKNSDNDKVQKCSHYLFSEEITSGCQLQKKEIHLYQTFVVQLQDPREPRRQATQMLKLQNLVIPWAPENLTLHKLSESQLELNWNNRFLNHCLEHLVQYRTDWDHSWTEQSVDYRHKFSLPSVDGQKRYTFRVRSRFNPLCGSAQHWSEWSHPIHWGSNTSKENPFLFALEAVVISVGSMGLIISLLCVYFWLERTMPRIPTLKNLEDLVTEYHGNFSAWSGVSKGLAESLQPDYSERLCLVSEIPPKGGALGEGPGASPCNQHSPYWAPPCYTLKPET
T2 sequence (O60674 whole entry): as the sequence (O60674 whole entry Y931C) above, with C931Y counted along it
TEL-JAK1, sequence (P23458 875-1154 limits assumed, one chain of several): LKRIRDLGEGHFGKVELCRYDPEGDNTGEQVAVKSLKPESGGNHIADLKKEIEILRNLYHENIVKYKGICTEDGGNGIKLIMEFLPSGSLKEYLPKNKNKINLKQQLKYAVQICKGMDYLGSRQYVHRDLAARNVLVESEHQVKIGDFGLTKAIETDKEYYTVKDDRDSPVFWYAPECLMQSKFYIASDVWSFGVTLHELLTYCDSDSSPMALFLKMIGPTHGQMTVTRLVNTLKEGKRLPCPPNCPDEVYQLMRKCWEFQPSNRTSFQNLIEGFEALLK
TEL-JAK2, sequence (O60674 840-1132 limits assumed, one chain of several): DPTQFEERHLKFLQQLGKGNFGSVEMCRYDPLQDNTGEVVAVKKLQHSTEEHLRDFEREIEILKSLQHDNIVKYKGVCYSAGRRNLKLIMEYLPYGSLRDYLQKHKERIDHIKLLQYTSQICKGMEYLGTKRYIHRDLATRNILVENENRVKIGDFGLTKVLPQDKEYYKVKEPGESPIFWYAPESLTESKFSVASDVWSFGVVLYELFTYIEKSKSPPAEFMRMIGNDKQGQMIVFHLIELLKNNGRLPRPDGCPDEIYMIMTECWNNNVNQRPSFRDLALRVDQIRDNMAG
JAK2 R564Q, sequence (O60674 whole entry R564Q): as the sequence (O60674 whole entry Y931C) above, with R564Q, C931Y counted along it
IL-3-activated wild-type JAK2, sequence (O60674 whole entry): as the sequence (O60674 whole entry Y931C) above, with C931Y counted along it
wild-type JAK2, sequence (O60674 whole entry): as the sequence (O60674 whole entry Y931C) above, with C931Y counted along it
JAK2 H538Q, sequence (O60674 whole entry H538Q): as the sequence (O60674 whole entry Y931C) above, with H538Q, C931Y counted along it

- IC50 (TEL-JAK1): 663 ± 74 nM
- IC50 (TEL-JAK2): 139 ± 47 nM
- IC50 (TEL-JAK3): 2.55 ± 0.345 µM
- IC50 (JAK2V617F [1]): 19 ± 13 nM
- IC50 [2]: 181 ± 132 nM
- IC50 [3]: 43 ± 1 nM
SMILES: Cc1cc(Nc2nc(N[C@@H](C)c3ncc(F)cn3)ncc2Cl)n[nH]1 [AZD1480, reference compound]

- IC50 (JAK2 [4]): 2 nM
- Selectivity for JAK2 over JAK3, biochemical (JAK3): fourfold
- IC50 (JAK3/JAK1 heterodimer): 228 ± 76 nM
SMILES: Cc1cc(Nc2ccc3ncn([C@@H]4CCc5ccc(F)cc54)c3n2)[nH]n1.Cl.Cl [Compound 1, 3-[(1R)-6-fluoro-2,3-dihydro-1H-inden-1-yl]-N-(3-methyl-1H-pyrazol-5-yl)-3H-imidazo[4,5-b]pyridin-5-amine dihydrochloride]
- Change in cytotoxic T-cells, CD3+CD8a+, peripheral blood [5]: −39 (P<0.05) %
- Change in cytotoxic T-cells, CD3+CD8a+, spleen [5]: −42 (P<0.05) ^d %
- Percentage of T-cytotoxic cells (peripheral blood and splenic) [5]: statistically significant decrease

SMILES: Cc1cc(Nc2cc(CN3CCOCC3)c3nc(C)c(Cc4ccc(Cl)cc4F)n3n2)n[nH]1 [LY2784544, 3-(4-chloro-2-fluorobenzyl)-2-methyl-N-(5-methyl-1H-pyrazol-3-yl)-8-(morpholinomethyl)imidazo[1,2-b]pyridazin-6-amine]
- IC50 (JAK2 [6]): 45 ± 19 nM
- IC50 (JAK3/JAK1 heterodimer): 942 ± 255 nM
- Change in cytotoxic T-cells, CD3+CD8a+, peripheral blood [5]: No change
- Change in cytotoxic T-cells, CD3+CD8a+, spleen [5]: No change
- Percentage of T-cytotoxic cells (peripheral blood and splenic) [5]: did not decrease
- IC50 (TEL-JAK1): 2900 ± 486 nM
- IC50 (TEL-JAK2): 191 ± 36 nM
- IC50 (TEL-JAK3): 4.74 ± 0.738 µM
- IC50 [3]: 55 ± 4 nM
- EC50 [7]: 113 ± 0.023 nM
- TEC50, plasma concentration to inhibit 50% of STAT5 phosphorylation ([8]; 30 min after oral dosing): 699.0 ng/ml and 1.49 μM
- Duration of statistically significant inhibition of STAT5 phosphorylation ([8]; single 40 mg/kg oral dose): at least 2 h
- Duration of statistically significant inhibition of STAT5 phosphorylation ([8]; single 80 mg/kg oral dose): at least 6 h
- TED50, dose to inhibit 50% of STAT5 phosphorylation ([8]; single oral dose, 30 min after dosing, ascitic tumor cells): 12.7 mg/kg
- Spleen mass reduction ([9]; 20 mg/kg BID, 14 days): about 20%
- Decrease in GFP-positive Ba/F3-JAK2V617F cells ([9]; 20 mg/kg BID, 14 days, spleen): ~50%
- Reduction of the number of Ba/F3 cells expressing JAK2V617F ([9]; 20, 40 or 80 mg/kg, BID): ≥ 50%
- TED50 for tumor burden reduction ([9]; oral, twice daily, 14 days, Ba/F3-JAK2V617F-GFP cells in spleen): 13.7 mg/kg
- Percentage of Ba/F3-JAK2V617F-GFP-positive cells in spleen ([10]; 40 mg/kg (P=8 × 10^−4) and 80 mg/kg (P=8 × 10^−7) BID, 8 days): significantly reduced
- Effect on erythroid progenitor (CD71+/Ter119+) cells ([10]; 5–80 mg/kg BID, 8 days): no effect; also recorded: did not affect
- Effect on peripheral blood reticulocytes ([10]; 5–80 mg/kg BID, 8 days): no effect; also recorded: did not reduce
- Effect on platelets [10]: no effect
- Gastric- and intestine-related toxicity [11]: No gastric- and intestine-related toxicity was observed
- Inhibition of STAT5 phosphorylation, western blot (JAK2V617F [12]): potently inhibited
- Inhibition of IL-3-stimulated STAT5 phosphorylation, western blot (wild-type JAK2): marginal inhibition
- Inhibition of STAT5 phosphorylation, western blot (JAK2V617F [13]): effectively inhibited
- Inhibition of STAT5 phosphorylation, western blot (JAK2 H538Q): effectively inhibited
- Inhibition of STAT5 phosphorylation, western blot (JAK2 R564Q): effectively inhibited
- Inhibition of STAT5 phosphorylation, western blot (JAK2Y931C): much less potency
